Measurements taken from ChEMBL document CHEMBL1155937, “Substituted 3-((Z)-2-(4-nitrophenyl)-2-(1H-tetrazol-5-yl) vinyl)-4H-chromen-4-ones as novel anti-MRSA agents: synthesis, SAR, and in-vitro assessment” (Bioorg Med Chem Lett, 2008).
Values after ≈ are worked out from the molar mass of the structure shown.

Legend:
[1] = pKa of the compound; assay type: physicochemical
Staphylococcus aureus [2] = assay: Antibacterial activity against methicillin-sensitive Staphylococcus aureus ATCC 13709 Smith after 24 hrs by twofold serial dilution method; assay type: functional
Outline: (§1)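 CLSI agar-dilution MIC on Mueller Hinton agar with serial twofold drug dilutions. About 10⁴ CFU applied per spot by multipoint inoculator. Incubated at 35 °C and growth scored at 24 h. DMSO served as solvent control. S. aureus ATCC 29213 was the QC strain. Twofold differences were confirmed by a third repetition, and the more frequent result was reported.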

Staphylococcus aureus [3] = assay: Antibacterial activity against methicillin-resistant Staphylococcus aureus 032 after 24 hrs by twofold serial dilution method; assay type: functional
Outline: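 Agar dilution MIC per CLSI on Mueller Hinton agar with serial twofold drug dilutions. About 10⁴ CFU applied per spot with a multipoint inoculator, incubated at 35 °C, and growth scored at 24 h. DMSO served as solvent control. Twofold discrepancies were confirmed by a third repetition, and the more frequent value was reported.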

Enterococcus faecalis = assay: Antibacterial activity against Enterococcus faecalis ATCC 29212 after 24 hrs by twofold serial dilution method; assay type: functional; settings: ATCC 29212, 24 h; outline: as §1
Streptococcus pneumoniae = assay: Antibacterial activity against Streptococcus pneumoniae ATCC 49619 after 24 hrs by twofold serial dilution method; assay type: functional; settings: ATCC 49619, 24 h
Outline: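 About 10⁴ CFU applied per spot. Incubated at 35 °C in 5% CO₂ and growth scored at 24 h. DMSO served as solvent control. Twofold differences were confirmed by a third repetition.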

Escherichia coli = assay: Antibacterial activity against Escherichia coli ATCC 25922 after 24 hrs by twofold serial dilution method; assay type: functional; settings: ATCC 25922, 24 h; outline: as §1

## O=c1c(-c2nnn[nH]2)coc2ccccc12
[1]
  pKa: 5.85

## O=c1c(/C=C(/c2ccc([N+](=O)[O-])cc2)c2nnn[nH]2)coc2ccc(Br)cc12
Staphylococcus aureus [2]
  MIC: > 32 µg/mL
Staphylococcus aureus [3]
  MIC: > 32 µg/mL
Enterococcus faecalis
  MIC: > 32 µg/mL
Streptococcus pneumoniae
  MIC: > 32 µg/mL
Escherichia coli
  MIC: > 32 µg/mL

## Cc1cc2occ(/C=C(/c3ccc([N+](=O)[O-])cc3)c3nnn[nH]3)c(=O)c2cc1Cl
Staphylococcus aureus [2]
  MIC: 16 µg/mL (≈ 39 µM)
Staphylococcus aureus [3]
  MIC: 4 µg/mL (≈ 9.76 µM)
Enterococcus faecalis
  MIC: 16 µg/mL (≈ 39 µM)
Streptococcus pneumoniae
  MIC: 16 µg/mL (≈ 39 µM)
Escherichia coli
  MIC: > 32 µg/mL

## O=c1c(/C=C(/c2ccc([N+](=O)[O-])cc2)c2nnn[nH]2)coc2ccc(Cl)cc12
Staphylococcus aureus [2]
  MIC: > 32 µg/mL
Staphylococcus aureus [3]
  MIC: > 32 µg/mL
Enterococcus faecalis
  MIC: > 32 µg/mL
Streptococcus pneumoniae
  MIC: > 32 µg/mL
Escherichia coli
  MIC: > 32 µg/mL

## Cc1cc(C)c2occ(/C=C(/c3ccc([N+](=O)[O-])cc3)c3nnn[nH]3)c(=O)c2c1
Staphylococcus aureus [2]
  MIC: 8 µg/mL (≈ 20.5 µM)
Staphylococcus aureus [3]
  MIC: 2 µg/mL (≈ 5.14 µM)
Enterococcus faecalis
  MIC: 16 µg/mL (≈ 41.1 µM)
Streptococcus pneumoniae
  MIC: 16 µg/mL (≈ 41.1 µM)
Escherichia coli
  MIC: > 32 µg/mL

## O=c1c(/C=C(/c2ccc([N+](=O)[O-])cc2)c2nnn[nH]2)coc2c(Cl)cc(Cl)cc12
Staphylococcus aureus [2]
  MIC: 16 µg/mL (≈ 37.2 µM)
Staphylococcus aureus [3]
  MIC: 2 µg/mL (≈ 4.65 µM)
Enterococcus faecalis
  MIC: 8 µg/mL (≈ 18.6 µM)
Streptococcus pneumoniae
  MIC: 1 µg/mL (≈ 2.32 µM)
Escherichia coli
  MIC: > 32 µg/mL

## Cc1ccc2occ(/C=C(/c3ccc([N+](=O)[O-])cc3)c3nnn[nH]3)c(=O)c2c1
Staphylococcus aureus [2]
  MIC: 8 µg/mL (≈ 21.3 µM)
Staphylococcus aureus [3]
  MIC: > 32 µg/mL
Enterococcus faecalis
  MIC: > 32 µg/mL
Streptococcus pneumoniae
  MIC: > 32 µg/mL
Escherichia coli
  MIC: > 32 µg/mL

## O=c1c(/C=C(/c2ccc([N+](=O)[O-])cc2)c2nnn[nH]2)coc2ccc(F)cc12
Staphylococcus aureus [2]
  MIC: 8 µg/mL (≈ 21.1 µM)
Staphylococcus aureus [3]
  MIC: 0.5 µg/mL (≈ 1.32 µM)
Enterococcus faecalis
  MIC: 4 µg/mL (≈ 10.5 µM)
Streptococcus pneumoniae
  MIC: 0.5 µg/mL (≈ 1.32 µM)
Escherichia coli
  MIC: > 32 µg/mL

## CC1(C)S[C@@H]2[C@H](NC(=O)[C@H](N)c3ccccc3)C(=O)N2[C@H]1C(=O)O [AMPICILLIN]
Staphylococcus aureus [2]
  MIC: 0.25 µg/mL (≈ 0.715 µM)
Staphylococcus aureus [3]
  MIC: > 32 µg/mL
Enterococcus faecalis
  MIC: 0.5 µg/mL (≈ 1.43 µM)
Streptococcus pneumoniae
  MIC: 0.06 µg/mL (≈ 0.172 µM)
Escherichia coli
  MIC: > 32 µg/mL

## O=C(O)c1cn(C2CC2)c2cc(N3CCNCC3)c(F)cc2c1=O [CIPROFLOXACIN]
Staphylococcus aureus [2]
  MIC: 0.12 µg/mL (≈ 0.362 µM)
Staphylococcus aureus [3]
  MIC: > 32 µg/mL
Enterococcus faecalis
  MIC: 0.5 µg/mL (≈ 1.51 µM)
Streptococcus pneumoniae
  MIC: 2 µg/mL (≈ 6.04 µM)
Escherichia coli
  MIC: > 32 µg/mL

## CC[C@H]1OC(=O)[C@H](C)[C@@H](O[C@H]2C[C@@](C)(OC)[C@@H](O)[C@H](C)O2)[C@H](C)[C@@H](O[C@@H]2O[C@H](C)C[C@H](N(C)C)[C@H]2O)[C@](C)(O)C[C@@H](C)C(=O)[C@H](C)[C@@H](O)[C@]1(C)O [ERYTHROMYCIN]
Staphylococcus aureus [2]
  MIC: 0.5 µg/mL (≈ 0.681 µM)
Staphylococcus aureus [3]
  MIC: > 32 µg/mL
Enterococcus faecalis
  MIC: 2 µg/mL (≈ 2.73 µM)
Streptococcus pneumoniae
  MIC: 0.12 µg/mL (≈ 0.164 µM)
Escherichia coli
  MIC: > 32 µg/mL
